The values that follow come from ChEMBL document CHEMBL2375242, “Synthesis of (S)-FTY720 vinylphosphonate analogues and evaluation of their potential as sphingosine kinase 1 inhibitors and activators” (Bioorg Med Chem, 2013).

In experiment [1] the target is T1, Sphingosine kinase 1 (Homo sapiens, UniProt Q9NYA1). The experiment is described as follows: Inhibition of recombinant GFP-tagged SK1 (unknown origin) expressed in HEK293 cells using sphingosine as substrate at 50 uM after 30 mins by Cerenkov counting analysis relative to control. The format is cell-based. Put shortly:
(§1)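 Lysate of HEK 293 cells stably overexpressing GFP-SK1 (30 μg protein) was incubated for 30 min at 30 °C with 3 μM sphingosine (Km) in Triton X-100 and 250 μM [γ-32P]ATP in 10 mM MgCl2, at pH 7.4 Tris buffer with phosphatase and protease inhibitors. Compounds were in DMSO; the control was 5% DMSO. [32P]-S1P was extracted into 1-butanol/KCl and measured by Cerenkov counting. Activity is % of the sphingosine-alone control, n = 3, mean ± S.E.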

Experiment [2] deals with T1, Sphingosine kinase 1. Description: Activity at recombinant GFP-tagged SK1 (unknown origin) expressed in HEK293 cells at 50 uM after 30 mins by Cerenkov counting analysis. The format is cell-based.
Experiment [3] concerns the target T1, Sphingosine kinase 1. The experiment is described as follows: Activation of recombinant GFP-tagged SK1 (unknown origin) expressed in HEK293 cells using sphingosine as substrate after 30 mins by Cerenkov counting analysis. It counts as cell-based. Put shortly: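 Enzyme source: lysates (30 μg) of HEK 293 cells stably overexpressing GFP-SK1, cultured in DMEM/10% FCS with geneticin. Reaction run 30 min at 30 °C with 3 μM sphingosine in Triton X-100 (0.063% final) and 250 μM [γ-32P]ATP in 10 mM MgCl2, pH 7.4 Tris buffer. Compound added in DMSO; control is 5% DMSO, set as 100% activity. [32P]-S1P is extracted into butanol and read by Cerenkov counting. EC50 from concentration-response, n = 3.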

In experiment [4] the target is T1, Sphingosine kinase 1. The experiment is described as follows: Activation of recombinant GFP-tagged SK1 (unknown origin) expressed in HEK293 cells using sphingosine as substrate at 50 uM after 30 mins by Cerenkov counting analysis relative to control. It counts as cell-based. In a few lines:
as §1

The target of experiment [5] is T1, Sphingosine kinase 1. The experiment is described as follows: Competitive inhibition of SK1 (unknown origin) in presence of ATP.
For experiment [6], the target named is T1, Sphingosine kinase 1. The experiment is described as follows: Uncompetitive inhibition of SK1 (unknown origin) in presence of ATP.
Experiment [7] addresses T1, Sphingosine kinase 1. The experiment is described as follows: Uncompetitive inhibition of recombinant SK1 (unknown origin) expressed in HEK293 cells after 15 to 20 mins by Cornish-Bowden plot analysis in presence of sphingosine. It counts as cell-based.
In experiment [8] the target is T1, Sphingosine kinase 1. The experiment is described as follows: Inhibition of recombinant GFP-tagged SK1 (unknown origin) expressed in HEK293 cells using sphingosine as substrate at 50 uM after 30 mins by Cerenkov counting analysis relative to control.
The target of experiment [9] is T1, Sphingosine kinase 1. The experiment is described as follows: Activation of recombinant GFP-tagged SK1 (unknown origin) expressed in HEK293 cells using sphingosine as substrate above 50 uM after 30 mins by Cerenkov counting analysis. The format is cell-based. Put shortly:
as §1

Structures are written as SMILES. Calls of active or inactive are those of the source. The calls are words filed in the database; no cut-off is given here.

T1 sequence (Q9NYA1 whole entry): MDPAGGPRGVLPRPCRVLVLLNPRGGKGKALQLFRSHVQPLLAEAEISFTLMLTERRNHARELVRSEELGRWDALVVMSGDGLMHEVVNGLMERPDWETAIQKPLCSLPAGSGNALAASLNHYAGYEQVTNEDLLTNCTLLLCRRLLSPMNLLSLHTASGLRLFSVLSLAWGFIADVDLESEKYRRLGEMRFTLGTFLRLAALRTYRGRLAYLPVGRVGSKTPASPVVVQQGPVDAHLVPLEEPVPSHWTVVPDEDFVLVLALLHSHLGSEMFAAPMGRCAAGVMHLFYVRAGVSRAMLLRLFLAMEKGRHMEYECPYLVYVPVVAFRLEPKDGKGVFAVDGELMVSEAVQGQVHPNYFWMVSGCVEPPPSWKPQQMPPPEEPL

Usually inhibition stands for the relative decrease from the control value, in per cent. Consider `CCCCCCCCc1ccc(CC[C@]2(N)CCC(=O)OC2)cc1`, for which, at Sphingosine kinase 1 [1], the inhibition amounted to 35%. Also, the outcome at Sphingosine kinase 1 [2] was inactive.
For `CCCCCCCCc1ccc(CC[C@](N)(/C=C/C(=O)O)CO)cc1`, in that order: “inactive” and “inactive”.
By EC50 is commonly meant the midpoint of the concentration-response curve. Regarding `CCCCCCCCc1ccc(CC[C@](/C=C/P(=O)(O)O)(CF)N=[N+]=[N-])cc1`, on Sphingosine kinase 1 [3], the EC50 was found to be 5.7 µM. Also, the Activity on Sphingosine kinase 1 [4] was found to be 30%. Also, the result on Sphingosine kinase 1 [2] was inactive.
In the case of `CCCCCCCCc1ccc(CC[C@](N)(/C=C/P(=O)(O)O)CF)cc1`, the inhibition on Sphingosine kinase 1 [1] turned out to be 20%. In addition, at Sphingosine kinase 1 [2], the outcome was inactive.
As to `CCCCCCCCc1ccc(CC[C@](N)(/C=C/P(=O)(O)O)CO)cc1`, at Sphingosine kinase 1 [5], the Kic turned out to be 10 µM. The Kiuc at Sphingosine kinase 1 [6] amounted to 65 µM; on Sphingosine kinase 1 [7], 14.5 µM. For the same molecule, at Sphingosine kinase 1 [8], the inhibition is 62.7%.
For the molecule `CCCCCCCCc1ccc(CC[C@](/C=C/P(=O)(O)O)(CO)N=[N+]=[N-])cc1`, the outcome on Sphingosine kinase 1 [9] and on Sphingosine kinase 1 [2] was inactive. For the same molecule, the EC50 at Sphingosine kinase 1 [3] turned out to be 8.3 µM. Also, at Sphingosine kinase 1 [4], the Activity was 30%.
